Results published in ChEMBL document CHEMBL1133544, “Formaldehyde-induced alkylation of a 2'-aminoglucose rebeccamycin derivative to both A.T and G.C base pairs in DNA” (J Med Chem, 2000).
“And” between values parts separate entries of the source, which are not always exact repeats. Equal entries are not always repeated.

Experiments:
[1] = Delta Tm value ( Tmdrug-DNA )-TmDNA ) was obtained for the covalently cross-linked compound in the absence of formaldehyde using calf thymus DNA.; type: ADME; conditions: cattle
In short: (§1)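 Drug added to nucleic acid at the stated drug/DNA ratio with no HCHO, in BPE buffer pH 7.0 (6 mM Na2HPO4, 2 mM NaH2PO4, 1 mM EDTA). DNA or polynucleotide at 20 μM nucleotide. Absorbance read at 260 nm while heating 20–100 °C at 1 °C/min. Tm taken as the midpoint of the hyperchromic transition; ΔTm = Tm(drug–DNA) − Tm(DNA). Duplicate determinations at each drug concentration.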

[2] = Delta Tm value ( Tmdrug-DNA )-TmDNA ) was obtained for the covalently cross-linked compound in the presence of formaldehyde using twice of poly(dA-dT) at 0.05 M; type: ADME
In short: (§2)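 The preformed drug–nucleic acid complex, at the stated drug/DNA ratio, was treated with HCHO before melting. Melting was done in BPE buffer pH 7.0 with 20 μM nucleotide, monitored at 260 nm, heating 20–100 °C at 1 °C/min. Tm is the hyperchromic transition midpoint, and ΔTm is taken relative to free nucleic acid. Each drug concentration was run in duplicate.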

[3] = Delta Tm value ( Tmdrug-DNA )-TmDNA ) was obtained for the covalently cross-linked compound in the presence of formaldehyde using twice of poly(dA-dT) at 0.1 M; type: ADME; in short: as §2
[4] = Delta Tm value ( Tmdrug-DNA )-TmDNA ) was obtained for the covalently cross-linked compound in the presence of formaldehyde using twice of poly(dA-dT) at 0.25 M; type: ADME; in short: as §2
[5] = Delta Tm value ( Tmdrug-DNA )-TmDNA ) was obtained for the covalently cross-linked compound in the presence of formaldehyde using twice of poly(dA-dT) at 0.5 M; type: ADME; in short: as §2
[6] = Delta Tm value ( Tmdrug-DNA )-TmDNA ) was obtained for the covalently cross-linked compound in the presence of formaldehyde using twice of poly(dI-dC) at 0.05 M; type: ADME; in short: as §2
[7] = Delta Tm value (Tm(drug-DNA)-Tm(DNA)) was determined for the covalently cross-linked compound in the presence of formaldehyde using calf thymus DNA at 0.05 M; type: ADME; conditions: cattle; in short: as §2
[8] = Delta Tm value (Tm(drug-DNA)-Tm(DNA)) was determined for the covalently cross-linked compound in the presence of formaldehyde using twice of poly(dI-dC) at 0.25 M; type: ADME; in short: as §2
[9] = Delta Tm value (Tm(drug-DNA)-Tm(DNA)) was obtained for the covalently cross-linked compound in the absence of formaldehyde using twice of poly(dI-dC); type: ADME; in short: as §1
[10] = Delta Tm value (Tm(drug-DNA)-Tm(DNA)) was obtained for the covalently cross-linked compound in the absence of formaldehyde using twice of poly(dI-dC) at 0.05 M; type: ADME; in short: as §1
[11] = Delta Tm value (Tm(drug-DNA)-Tm(DNA)) was obtained for the covalently cross-linked compound in the absence of formaldehyde using twice of poly(dI-dC) at 0.25 M; type: ADME; in short: as §1
Bos taurus [12] = organism: Bos taurus; assay: Delta Tm value ( Tmdrug-DNA )-TmDNA ) was obtained for the covalently cross-linked compound in the absence of formaldehyde using calf thymus DNA at 0.05 M; type: ADME; conditions: cattle; in short: as §1
Bos taurus [13] = organism: Bos taurus; assay: Delta Tm value ( Tmdrug-DNA )-TmDNA ) was obtained for the covalently cross-linked compound in the absence of formaldehyde using calf thymus DNA at 0.1 M; type: ADME; conditions: cattle; in short: as §1
Bos taurus [14] = organism: Bos taurus; assay: Delta Tm value ( Tmdrug-DNA )-TmDNA ) was obtained for the covalently cross-linked compound in the absence of formaldehyde using calf thymus DNA at 0.25 M; type: ADME; conditions: cattle; in short: as §1
Bos taurus [15] = organism: Bos taurus; assay: Delta Tm value ( Tmdrug-DNA )-TmDNA ) was obtained for the covalently cross-linked compound in the absence of formaldehyde using calf thymus DNA at 0.5 M; type: ADME; conditions: cattle; in short: as §1
Bos taurus [16] = organism: Bos taurus; assay: Delta Tm value ( Tmdrug-DNA )-TmDNA ) was obtained for the covalently cross-linked compound in the absence of formaldehyde using calf thymus DNA at 1 M; type: ADME; conditions: cattle; in short: as §1
Bos taurus [17] = organism: Bos taurus; assay: Delta Tm value ( Tmdrug-DNA )-TmDNA ) was obtained for the covalently cross-linked compound in the presence of formaldehyde using calf thymus DNA at 0.1 M; type: ADME; conditions: cattle; in short: as §2
Bos taurus [18] = organism: Bos taurus; assay: Delta Tm value ( Tmdrug-DNA )-TmDNA ) was obtained for the covalently cross-linked compound in the presence of formaldehyde using calf thymus DNA at 0.25 M; type: ADME; conditions: cattle; in short: as §2
Bos taurus [19] = organism: Bos taurus; assay: Delta Tm value ( Tmdrug-DNA )-TmDNA ) was obtained for the covalently cross-linked compound in the presence of formaldehyde using calf thymus DNA at 0.5 M; type: ADME; conditions: cattle; in short: as §2
Bos taurus [20] = organism: Bos taurus; assay: Delta Tm value ( Tmdrug-DNA )-TmDNA ) was obtained for the covalently cross-linked compound in the presence of formaldehyde using calf thymus DNA at 1 M; type: ADME; conditions: cattle; in short: as §2
Bos taurus [21] = organism: Bos taurus; assay: Delta Tm value ( Tmdrug-DNA )-TmDNA ) was obtained for the covalently cross-linked compound in the presence of formaldehyde using calf thymus DNA.; type: ADME; conditions: cattle; in short: as §2
[22] = Delta Tm value ( Tmdrug-DNA )-TmDNA ) was obtained for the covalently cross-linked compound in the presence of formaldehyde using poly(dA-dC).poly(dG-dT) at 0.05 M; type: ADME; in short: as §2
[23] = Delta Tm value ( Tmdrug-DNA )-TmDNA ) was obtained for the covalently cross-linked compound in the presence of formaldehyde using poly(dA-dC).poly(dG-dT) at 0.1 M; type: ADME; in short: as §2
[24] = Delta Tm value ( Tmdrug-DNA )-TmDNA ) was obtained for the covalently cross-linked compound in the presence of formaldehyde using poly(dA-dC).poly(dG-dT) at 0.25 M; type: ADME; in short: as §2
[25] = Delta Tm value ( Tmdrug-DNA )-TmDNA ) was obtained for the covalently cross-linked compound in the presence of formaldehyde using twice of poly(dA-dT); type: ADME; in short: as §2
[26] = system: [poly(dA-dT)]2 (synthetic); assay: Delta Tm value ( Tmdrug-DNA )-TmDNA ) was obtained for the covalently cross-linked compound in the absence of formaldehyde using twice of poly(dA-dT); conditions: in vivo
[27] = system: poly(dA-dC)·poly(dG-dT) (synthetic); assay: Delta Tm value ( Tmdrug-DNA )-TmDNA ) was obtained for the covalently cross-linked compound in the absence of formaldehyde using poly(dA-dC).poly(dG-dT); conditions: in vitro
[28] = system: poly(dA-dC)·poly(dG-dT) (synthetic); assay: Delta Tm value ( Tmdrug-DNA )-TmDNA ) was obtained for the covalently cross-linked compound in the presence of formaldehyde using poly(dA-dC).poly(dG-dT); conditions: in vitro
[29] = system: [poly(dA-dT)]2 (synthetic); assay: Delta Tm value ( Tmdrug-DNA )-TmDNA ) was obtained for the covalently cross-linked compound in the absence of formaldehyde using twice of poly(dA-dT) at 0.1 M; conditions: in vivo
[30] = system: [poly(dA-dT)]2 (synthetic); assay: Delta Tm value ( Tmdrug-DNA )-TmDNA ) was obtained for the covalently cross-linked compound in the absence of formaldehyde using twice of poly(dA-dT) at 0.05 M; conditions: in vivo
[31] = system: [poly(dA-dT)]2 (synthetic); assay: Delta Tm value ( Tmdrug-DNA )-TmDNA ) was obtained for the covalently cross-linked compound in the absence of formaldehyde using twice of poly(dA-dT) at 0.25 M; conditions: in vivo
[32] = system: poly(dA-dC)·poly(dG-dT) (synthetic); assay: Delta Tm value ( Tmdrug-DNA )-TmDNA ) was obtained for the covalently cross-linked compound in the absence of formaldehyde using poly(dA-dC).poly(dG-dT) at 0.1 M; conditions: in vitro
[33] = system: poly(dA-dC)·poly(dG-dT) (synthetic); assay: Delta Tm value ( Tmdrug-DNA )-TmDNA ) was obtained for the covalently cross-linked compound in the absence of formaldehyde using poly(dA-dC).poly(dG-dT) at 0.05 M; conditions: in vitro
[34] = system: poly(dA-dC)·poly(dG-dT) (synthetic); assay: Delta Tm value ( Tmdrug-DNA )-TmDNA ) was obtained for the covalently cross-linked compound in the absence of formaldehyde using poly(dA-dC).poly(dG-dT) at 0.25 M; conditions: in vitro

COC1C(CO)OC(n2c3ccccc3c3c4c(c5c6ccccc6[nH]c5c32)C(=O)N(N)C4=O)C(N)C1O (centres undefined)
Delta Tm [1]: 0 °C | Delta Tm [2]: 5.9 °C | Delta Tm [3]: 11.9 °C | Delta Tm [4]: 31 °C | Delta Tm [5]: 50.8 °C | Delta Tm [6]: 3.1 °C | Delta Tm [7]: 6 °C | Delta Tm [8]: 10 °C | Delta Tm [9]: 0 °C and -1 °C | Delta Tm [10]: 2 °C | Delta Tm [11]: 8.9 °C | Delta Tm (Bos taurus [12]): 2 °C | Delta Tm (Bos taurus [13]): 4 °C | Delta Tm (Bos taurus [14]): 6.7 °C | Delta Tm (Bos taurus [15]): 6.5 °C | Delta Tm (Bos taurus [16]): 6.7 °C | Delta Tm (Bos taurus [17]): 11.9 °C | Delta Tm (Bos taurus [18]): 22.3 °C | Delta Tm (Bos taurus [19]): 26.2 °C | Delta Tm (Bos taurus [20]): 28.7 °C | Delta Tm (Bos taurus [21]): 0 °C | Delta Tm [22]: 6.7 °C | Delta Tm [23]: 12.4 °C | Delta Tm [24]: 21.2 °C | Delta Tm [25]: 0 °C | Delta Tm [26]: 0 °C | Delta Tm [27]: 0 °C | Delta Tm [28]: -2 °C | Delta Tm [29]: 3 °C | Delta Tm [30]: 2 °C | Delta Tm [31]: 4.8 °C | Delta Tm [32]: 1.8 °C | Delta Tm [33]: 1 °C | Delta Tm [34]: 2.9 °C
